Where only a bound is given, the exact number is not on record here.

Assay [1] relates to Plasmodium falciparum. The assay is described as follows: Antiplasmodial activity against chloroquine-resistant Plasmodium falciparum W2 infected human erythrocytes as [3H]hypoxanthine uptake after 24 hrs. Type of assay: functional, organism-based. In short, it runs like this: (§1)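 P. falciparum (D6, W2) cultured in type A+ human erythrocytes, RPMI-1640 with NaHCO3, HEPES and 10% heat-inactivated human plasma, 37 °C under 5% O2/5% CO2/90% N2. Infected red cells at 0.5-1.0% parasitemia, 1.0% hematocrit exposed to compound, duplicate seven-point series, 24 h; then 0.5 μCi [3H]hypoxanthine per well for 18 h more. Filter harvest, scintillation counting; IC50 by nonlinear regression versus zero-drug controls.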

Assay [2] can be described thus: Selectivity index, ratio of ED50 for human KB cells to IC50 for chloroquine-resistant Plasmodium falciparum W2. Type of assay: functional.
For assay [3], the system named is Plasmodium falciparum. The assay is described as follows: Antiplasmodial activity against chloroquine-sensitive Plasmodium falciparum D6 infected human erythrocytes as [3H]hypoxanthine uptake after 24 hrs. Type of assay: functional, organism-based. In short, it runs like this:
as §1

Assay [4] can be described thus: Selectivity index, ratio of ED50 for human KB cells to IC50 for […] Plasmodium falciparum D6. Type of assay: functional.
Another assay relates to KB. The assay is described as follows: Cytotoxicity against human KB cells after 72 hrs by SRB assay. As to conditions: read-out: ED50 (the source's name). It is filed as functional. In short, it runs like this: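 KB-3 cells grown in DMEM with 10% FBS at 37 °C and 5% CO₂ to 60–70% confluence, then used 1 day after a medium change. Samples were dissolved in DMSO and serially diluted in 10% aqueous DMSO. 5×10⁴ cells were exposed for 72 h at 37 °C, then TCA-fixed, stained with 0.4% SRB and read at 515 nm. Zero-day control was subtracted and values expressed relative to solvent control; ED50 by nonlinear regression.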
In general terms: Sulforhodamine B stains cellular protein and so reports cell mass.

The term IC50 denotes the concentration that inhibits the measured activity by half. A lower IC50 goes with higher potency. Consider `COc1cc2c3cc1Oc1cc(ccc1O)C[C@@H]1c4c(cc(OC)c(O)c4Oc4ccc(cc4)C[C@@H]3N(C)CC2)CC[N+]1(C)C.[Cl-]`, for which the IC50 in the assay with Plasmodium falciparum [1] was above 16400 nM; in the assay on Plasmodium falciparum [3], 15300 nM. For the same compound, the entries for the “Selectivity Index” value in assay [2] and in assay [4] were 2 and above 2.1, respectively. Besides, the EC50 with KB was above 32800 nM.
Turning to `COc1ccc2cc1Oc1cc3c(cc1OC)CCN=C3Cc1ccc(cc1)COc1c(OC)cc3c(c1O)[C@H](C2)N(C)CC3`, the IC50 with Plasmodium falciparum [1] is 169 nM; with Plasmodium falciparum [3] it was 346 nM. In addition, the results for the “Selectivity Index” value in assay [2] and in assay [4] were above 200 and above 98, respectively. In addition, the EC50 in the assay on KB is above 33800 nM.
In the same order, the values of `COc1cc2c3c(c1O)Oc1cc4c(cc1O)CCN(C)[C@H]4Cc1ccc(O)c(c1)Oc1ccc(cc1)C[C@@H]2NCC3` are 1590 nM, 883 nM, 11, 20 and 17800 nM.
For `COc1ccc2cc1Oc1cc3c(cc1OC)CCN[C@@H]3Cc1ccc(cc1)Oc1c3c(cc4c1[C@@H](C2)N(C)CC4)OCO3`, in that order: 676 nM, 530 nM, 21.2, 27.1 and 14400 nM.
In the same order, the values of `COc1ccc2cc1Oc1cc3c(cc1OC)CCN(C(C)=O)[C@H]3Cc1ccc(cc1)Oc1c3c(cc4c1[C@H](C2)N(C)CC4)OCO3` are 1200 nM, 2320 nM, 7, 3.6 and 8360 nM.
As for `COc1ccc2cc1Oc1cc3c(cc1OC)CCN(C)[C@@H]3Cc1ccc(cc1)Oc1c(O)c(OC)cc3c1[C@@H](C2)N(C)CC3`, the IC50 in the assay on Plasmodium falciparum [1] was 387 nM; in the assay on Plasmodium falciparum [3] it was 128 nM. The “Selectivity Index” value in assay [2] amounted to 20; in assay [4] it was 60. The EC50 with KB stood at 7700 nM.
For `COc1ccc2cc1Oc1cc3c(nccc3cc1OC)Cc1ccc(cc1)COc1c(OC)cc3c(c1O)[C@H](C2)N(C)CC3`, the results for the IC50 in the assay on Plasmodium falciparum [1] and in the assay with Plasmodium falciparum [3] were 66 nM and 115 nM, respectively. Also, the entries for the “Selectivity Index” value in assay [2] and in assay [4] were 220 and 130, respectively. Further, the EC50 in the assay on KB amounted to 14700 nM.
For `COc1cc2ccnc3c2cc1Oc1cc(ccc1O)C[C@H]1c2c(cc(OC)c(c2O)OCc2ccc(cc2)C3)CCN1C`, in that order: 59 nM, 110 nM, above 580, above 310 and above 33900 nM.
In the same order, the values of `COc1ccc2cc1Oc1cc3c(cc1OC)CCN[C@H]3Cc1ccc(cc1)Oc1c3c(cc4c1[C@@H](C2)N(C)CC4)OCO3` are 662 nM, 1270 nM, 13.3, 7.5 and 8800 nM.
In the same order, the values of `COc1cc2c3cc1Oc1cc(ccc1O)C[C@H]1c4c(cc(OC)c(c4O)OCc4ccc(cc4)CC3NCC2)CCN1C` (stereo not given in full) are 199 nM, 348 nM, 43.2, 24.6 and 8580 nM.
`COc1ccc2cc1Oc1cc3c(cc1OC)CCN=C3Cc1ccc(cc1)Oc1c3c(cc4c1[C@@H](C2)N(C)CC4)OCO3`: the IC50 with Plasmodium falciparum [1] was 2100 nM; in the assay with Plasmodium falciparum [3], 4980 nM. Moreover, the “Selectivity Index” value in assay [2] is recorded as above 16.1; in assay [4], above 6.8. Besides, the EC50 with KB is above 33900 nM.
In the same order, the values of `COc1ccc2cc1Oc1ccc(cc1)C[C@H]1c3c(cc(OC)c(OC)c3Oc3c4c(cc(OC)c3OC)[C@H](C2)N(C)CC4)CCN1C` are 110 nM, 224 nM, 76.4, 37.7 and 8400 nM.
Consider `COc1cc2c3cc1Oc1cc(ccc1O)C[C@@H]1c4c(cc5c(c4Oc4ccc(cc4)C[C@@H]3N(C(C)=O)CC2)OCO5)CCN1C`, for which the IC50 with Plasmodium falciparum [1] was found to be 4030 nM; in the assay with Plasmodium falciparum [3], 6890 nM. The “Selectivity Index” value in assay [2] amounted to 2.2; in assay [4], 1.3. The EC50 in the assay on KB was found to be 8870 nM.
In the same order, the values of `C[C@@H]1CC[C@H]2[C@@H](C)C(=O)O[C@@H]3O[C@@]4(C)CC[C@@H]1[C@]32OO4` [ARTEMISININ] are 14.6 nM, 15.1 nM, above 4860, above 4680 and above 70900 nM.
In the same order, the values of `COc1cc2c3cc1Oc1c(OC)c(OC)cc4c1[C@@H](Cc1ccc(O)c(c1)Oc1ccc(cc1)C[C@@H]3N(C)CC2)N(C)CC4` [BERBAMINE] are 313 nM, 128 nM, 29, 72 and 9210 nM.
For the compound `COc1ccc2cc1Oc1ccc(cc1)C[C@H]1c3c(cc4c(c3Oc3cc5c(cc3OC)CCN(C)[C@@H]5C2)OCO4)CCN1C` [CEPHARANTHINE], the IC50 worked out at 478 nM in the assay on Plasmodium falciparum [1] and 231 nM in the assay on Plasmodium falciparum [3]. Further, the “Selectivity Index” value in assay [2] came out at 20; in assay [4], 42. For the same compound, in the assay with KB, the EC50 worked out at 9700 nM.
In the same order, the values of `COc1ccc2cc1Oc1ccc(cc1)C[C@H]1c3cc(c(OC)cc3CCN1C)Oc1c(OC)c(OC)cc3c1[C@H](C2)N(C)CC3` [FANCHININ] are 257 nM, 288 nM, 22, 20 and 5800 nM.
For `COc1ccc2cc1Oc1ccc(cc1)C[C@H]1c3cc(c(OC)cc3CCN1C)Oc1c(O)c(OC)cc3c1[C@H](C2)N(C)CC3` [FANGCHINOLINE], in that order: 306 nM, 179 nM, 30, 51 and 9210 nM.
For `COc1ccc2cc1Oc1ccc(cc1)C[C@H]1c3c(cc(OC)c(O)c3Oc3cc4c(cc3OC)CCN(C)[C@@H]4C2)CCN1C` [HOMOAROMOLINE], in that order: 474 nM, 173 nM, 22, 60 and 10400 nM.
In the case of `COc1ccc2cc1Oc1ccc(cc1)C[C@H]1c3c(cc(OC)c4c3Oc3cc5c(cc3O4)CCN(C)[C@H]5C2)CCN1C` [ISOTRILOBINE], the IC50 was found to be 788 nM in the assay with Plasmodium falciparum [1] and 388 nM in the assay with Plasmodium falciparum [3]. Further, the “Selectivity Index” value in assay [2] turned out to be 30; in assay [4] it was 62. For the same compound, the EC50 with KB was determined as 24000 nM.
In the same order, the values of `COc1cc2c(cc1O)[C@H](Cc1ccc(OC)c(Oc3ccc(C[C@H]4c5cc(OC)c(OC)cc5CCN4C)cc3)c1)N(C)CC2` [NEOTHALIBRINE] are 135 nM, 47 nM, 75, 215 and 10100 nM.
On to `COc1ccc2cc1Oc1ccc(cc1)C[C@H]1c3c(cc(OC)c(OC)c3Oc3cc4c(cc3OC)CCN(C)[C@@H]4C2)CCN1C` [OBABERINE], for which the IC50 worked out at 347 nM in the assay with Plasmodium falciparum [1] and 371 nM with Plasmodium falciparum [3]. Moreover, the “Selectivity Index” value in assay [2] is 40; in assay [4], 37. Further, the EC50 with KB came to 13800 nM.
For `COc1cc2c3cc1Oc1c(O)c(OC)cc4c1[C@@H](Cc1ccc(O)c(c1)Oc1ccc(cc1)C[C@@H]3N(C)CC2)N(C)CC4` [OBAMEGINE], in that order: 825 nM, 354 nM, 17, 40 and 14100 nM.
For the compound `COc1ccc2cc1Oc1ccc(cc1)C[C@@H]1c3cc(c(OC)cc3CCN1C)Oc1c(OC)c(OC)cc3c1[C@@H](C2)N(C)CC3` [PHAEANTHINE], the IC50 in the assay on Plasmodium falciparum [1] came out at 498 nM; in the assay on Plasmodium falciparum [3], 305 nM. The results for the “Selectivity Index” value in assay [2] and in assay [4] were 22 and 35, respectively. Further, in the assay on KB, the EC50 was found to be 10800 nM.
For `C=C[C@H]1CN2CC[C@H]1C[C@H]2[C@H](O)c1ccnc2ccc(OC)cc12` [QUININE], in that order: 250 nM, 23.4 nM, above 222, above 285 and above 55400 nM.
In the same order, the values of `COc1ccc2cc1Oc1ccc(cc1)C[C@@H]1NCCc3cc(OC)c4c(c31)Oc1cc3c(cc1O4)CCN(C)[C@H]3C2` [TRILOBINE] are 451 nM, 169 nM, 19, 49 and 8300 nM.

Source of the values: ChEMBL document CHEMBL1157985, “Antiplasmodial and cytotoxic activity of natural bisbenzylisoquinoline alkaloids” (J Nat Prod, 1999).
